Laboratory results: ChEMBL document CHEMBL4371095, “Triazole-Based Inhibitors of the Wnt/β-Catenin Signaling Pathway Improve Glucose and Lipid Metabolisms in Diet-Induced Obese Mice” (J Med Chem, 2019)
Calls of active or inactive are those of the source. The rule behind the calls is not given here.

Experiments:
Mus musculus [1] = test: Decrease in hepatic Glp1 mRNA level in high fat diet fed C57BL/6J mouse at 40 mg/kg, ip administered every 2 days for 11 weeks by qPCR analysis; assay type: functional, organism-based
Procedure, shortened: (§1)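 Male mice, 8 weeks old, fed a 45% kcal fat diet for 6 weeks, then dosed i.p. every 2 days in corn oil vehicle for 11 weeks. Liver mRNA of the indicated genes was quantified at sacrifice; mean ± SEM, n = 5 per group.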

HEK293 [2] = test: Growth inhibition of HEK293 cells harboring Wnt after 24 hrs by CellTiter-Fluor assay; assay type: cell-based; conditions: human, hek293, 24 h
Procedure, shortened: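 HEK293 cells stably carrying the TOPFlash reporter were plated at 2000/well in DMEM with 10% FBS and incubated overnight. Compound was added with recombinant human Wnt-3a, then incubated 24 h at 37 °C. CellTiter-Fluor reagent was added and fluorescence read after 30 min at 37 °C.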

Mus musculus [3] = test: Decrease in hepatic ACOT4 mRNA level in high fat diet fed C57BL/6J mouse at 40 mg/kg, ip administered every 2 days for 11 weeks by qPCR analysis; assay type: functional, organism-based; procedure, shortened: as §1
Mus musculus [4] = test: Decrease in hepatic GCK mRNA level in high fat diet fed C57BL/6J mouse at 40 mg/kg, ip administered every 2 days for 11 weeks by qPCR analysis; assay type: functional, organism-based; procedure, shortened: as §1
[5] = Toxicity in normal chow diet fed C57BL/6J mouse assessed as serum AST level at 40 mg/kg, ip administered every 2 days for 11 weeks (reference value: 119 +/- 28.3 U/L); assay type: organism-based; conditions: in vivo
[6] = Toxicity in high fat diet fed C57BL/6J mouse assessed as serum triglyceride level at 40 mg/kg, ip administered every 2 days for 11 weeks (reference value: 93.5 +/- 12.1 mg/dl); assay type: organism-based; conditions: in vivo
Mus musculus [7] = test: Decrease in hepatic triglyceride content in high fat diet fed C57BL/6J mouse at 40 mg/kg, ip administered every 2 days for 11 weeks; assay type: functional, organism-based
Procedure, shortened: (§2)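 Male mice, 8 weeks old, 24–27 g, given a 45% kcal fat diet for 6 weeks, then dosed i.p. every 2 days in corn oil vehicle with the diet continued. Sacrifice was about 24 h after the last dose. Liver was examined by H&E. Liver and serum triglyceride were measured by kit. Serum chemistry was included, and liver/body weight ratio was calculated.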

Mus musculus [8] = test: Decrease in hepatic ACAT2 mRNA level in high fat diet fed C57BL/6J mouse at 40 mg/kg, ip administered every 2 days for 11 weeks by qPCR analysis; assay type: functional, organism-based; procedure, shortened: as §1
Mus musculus [9] = test: Decrease in liver weight adjusted by body weight gain in high fat diet fed C57BL/6J mouse at 40 mg/kg, ip administered every 2 days for 11 weeks; assay type: functional, organism-based; procedure, shortened: as §2
Mus musculus [10] = organism: Mus musculus; test: Inhibition of Wnt/beta-catenin/Axin signaling in mouse hepatocytes assessed as decrease in SCD1 mRNA level at 5 uM by qPCR analysis; assay type: cell-based
Procedure, shortened: (§3)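 Normal mouse hepatocytes were treated with 5 μM compound, and lipogenic and gluconeogenic gene mRNA was measured by qPCR; mean ± S.D. of triplicates.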

Mus musculus [11] = test: Decrease in hepatic FGF21 mRNA level in high fat diet fed C57BL/6J mouse at 40 mg/kg, ip administered every 2 days for 11 weeks by qPCR analysis; assay type: functional, organism-based; procedure, shortened: as §1
[12] = Toxicity in normal chow diet fed C57BL/6J mouse assessed as serum uric acid level at 40 mg/kg, ip administered every 2 days for 11 weeks (reference value: 4 +/- 0.2 mg/dl); assay type: organism-based; conditions: in vivo
Mus musculus [13] = test: Decrease in hepatic […] mRNA level in high fat diet fed C57BL/6J mouse at 40 mg/kg, ip administered every 2 days for 11 weeks by qPCR analysis; assay type: functional, organism-based; procedure, shortened: as §1
Mus musculus [14] = test: Effect on hepatic […] mRNA level in normal chow diet fed C57BL/6J mouse at 40 mg/kg, ip administered every 2 days for 11 weeks by qPCR analysis; assay type: ADME, organism-based; conditions: in vivo
Procedure, shortened: (§4)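 Male mice, 8 weeks old, kept on normal chow throughout and dosed i.p. every 2 days in corn oil vehicle for 11 weeks. Body weight gain, liver/body weight ratio, and liver mRNA of the indicated genes were measured at sacrifice; mean ± SEM, n = 5 per group where stated.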

Mus musculus [15] = test: Effect on hepatic FGF21 mRNA level in normal chow diet fed C57BL/6J mouse at 40 mg/kg, ip administered every 2 days for 11 weeks by qPCR analysis; assay type: ADME, organism-based; conditions: in vivo; procedure, shortened: as §4
Mus musculus [16] = test: Decrease in hepatic FASN mRNA level in high fat diet fed C57BL/6J mouse at 40 mg/kg, ip administered every 2 days for 11 weeks by qPCR analysis; assay type: functional, organism-based; procedure, shortened: as §1
Mus musculus [17] = test: Decrease in hepatic CycD1 mRNA level in high fat diet fed C57BL/6J mouse at 40 mg/kg, ip administered every 2 days for 11 weeks by qPCR analysis; assay type: functional, organism-based; procedure, shortened: as §1
[18] = biological target: Casein kinase I isoform alpha (Homo sapiens) (UniProt P48729); test: Binding affinity to CK1alpha (unknown origin) by SPR analysis
[19] = Inhibition of Wnt/beta-catenin signaling (unknown origin) expressed in HEK293 cells harboring siRNA after 24 hrs by luciferase reporter gene assay; assay type: cell-based; conditions: Homo sapiens, HEK293, 24 h
Mus musculus [20] = organism: Mus musculus; test: Inhibition of Wnt/beta-catenin/Axin signaling in mouse hepatocytes assessed as decrease in PEPCK mRNA level at 5 uM by qPCR analysis; assay type: cell-based; procedure, shortened: as §3
HEK293 [21] = test: Inhibition of Wnt/beta-catenin signaling (unknown origin) expressed in CK1alpha knock down HEK293 cells harboring TCF/LEF-responsive luciferase assessed as luminescence at 20 nM measured after 24 hrs by luciferase reporter gene assay relative to control; assay type: cell-based; parameters: scale not given: the % may be the effect or the level left; conditions: Homo sapiens
Procedure, shortened: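 HEK293 cells were transfected with siRNA against GSK3β, Axin or CK1α using RNAiMAX for 36 h. Cells were then treated with or without compound at 20 nM for 24 h, and TCF/LEF luciferase reporter activity was read.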

Mus musculus [22] = organism: Mus musculus; test: Inhibition of Wnt/beta-catenin/Axin signaling in mouse hepatocytes assessed as decrease in G6PASE mRNA level at 5 uM by qPCR analysis; assay type: cell-based; procedure, shortened: as §3
[23] = Toxicity in high fat diet fed mouse up to 200 mg/kg, ip by LC-MS analysis; assay type: organism-based; conditions: in vivo
[24] = Inhibition of Wnt3a activated Wnt/beta-catenin signaling (unknown origin) expressed in HEK293 cells harboring TCF/LEF-responsive luciferase preincubated with cells followed by Wnt3a addition and measured after 24 hrs by luciferase reporter gene assay; assay type: cell-based; conditions: Homo sapiens
Procedure, shortened: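 HEK293 cells stably carrying TOPFlash/GFP were plated at 2000/well in DMEM with 10% FBS and kept overnight at 37 °C. Compound was pin-transferred, then recombinant human Wnt-3a was added (200 ng/mL working stock). After 24 h at 37 °C, ONE-Glo luminescence was read after 30 min. IC50 is mean ± SE from three independent experiments.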

HEK293 [25] = test: Inhibition of Wnt/beta-catenin/Axin signaling (unknown origin) expressed in HEK293 cells assessed as decrease in Axin2 mRNA level after 48 hrs by qPCR analysis; assay type: cell-based; conditions: Homo sapiens
Procedure, shortened: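 HEK293 cells were treated with compound for 48 h, harvested in TRIzol, and Wnt target gene mRNA was quantified by qPCR.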

[26] = Toxicity in high fat diet fed C57BL/6J mouse assessed as serum total bilirubin level at 40 mg/kg, ip administered every 2 days for 11 weeks (reference value: 0.2 mg/dl); assay type: organism-based; conditions: in vivo
[27] = Toxicity in normal chow diet fed C57BL/6J mouse assessed as serum total bilirubin level at 40 mg/kg, ip administered every 2 days for 11 weeks (reference value: 0.2 mg/dl); assay type: organism-based; conditions: in vivo

Sequence of Casein kinase I isoform alpha (Homo sapiens) (P48729 2-337 limits assumed): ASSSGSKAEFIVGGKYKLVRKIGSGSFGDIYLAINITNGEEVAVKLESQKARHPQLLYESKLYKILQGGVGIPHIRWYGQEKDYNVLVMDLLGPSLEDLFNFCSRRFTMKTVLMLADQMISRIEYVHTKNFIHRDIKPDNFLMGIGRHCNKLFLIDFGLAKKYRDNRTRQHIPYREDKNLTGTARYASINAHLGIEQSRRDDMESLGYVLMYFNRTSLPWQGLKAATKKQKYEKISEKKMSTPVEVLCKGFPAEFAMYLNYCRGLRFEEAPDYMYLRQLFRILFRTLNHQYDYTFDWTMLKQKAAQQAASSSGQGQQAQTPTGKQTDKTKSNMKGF

What does the source list for `Cc1ccccc1-n1nnc(C(=O)Nc2ccc3ccccc3n2)c1C`?
Activity (Mus musculus [1]): Active; growth inhibition (GI) (HEK293 [2]): Non-Toxic; Activity (Mus musculus [3]): Active; Activity (Mus musculus [4]): Active; Activity [5]: 74.5 U/L; Activity [6]: 85.3 mg/dL; Activity (Mus musculus [7]): Active; Activity (Mus musculus [8]): Active; Activity (Mus musculus [9]): Active; inhibition (Mus musculus [10]): Active; Activity (Mus musculus [11]): Active; Activity [12]: 3.8 mg/dL; Activity (Mus musculus [13]): Active; Activity (Mus musculus [14]): Non-Toxic; Activity (Mus musculus [15]): Non-Toxic; Activity (Mus musculus [16]): Active; Activity (Mus musculus [17]): Active; Activity [18]: inactive; IC50 [19]: 20 nM; inhibition (Mus musculus [20]): Active; Activity (HEK293 [21]): 52%; inhibition (Mus musculus [22]): Active; Activity [23]: Non-Toxic; IC50 [24]: 4.1 nM; inhibition (HEK293 [25]): Active; Activity [26]: 0.2 mg/dL; Activity [27]: 0.2 mg/dL
